Measured values gathered from unrelated publications.
Compare with care: the assays were run in different laboratories.
Target: Ephrin type-A receptor 5 (EPHA5, Homo sapiens, UniProt P54756)

SMILES | observed | technique | concentration | remaining binding [%]
C[C@@]1(Cc2ccc(C#N)cc2)C(=O)N(c2cc(Cl)cc(Cl)c2)c2ncc(C(=O)NC3(c4nc(C5CCC5)no4)CC3)n21 | cell-free assay | competition with immobilised ligand | 1 µM | 100
CN(C)c1ncc(F)c(-c2cnn3ncccc23)n1 | binding |  | 1 µM | 100
Cc1cnc(Nc2ccc(C(=O)N3CCC(N4CCCC4)CC3)cc2)nc1-c1cc2ccccc2s1 | binding | competition with immobilised ligand | 1 µM | 74
CN(CCCC(F)(F)F)c1nccc(-c2cnn3ncccc23)n1 | binding |  | 1 µM | 100
O=C(NCCCN1CCOCC1)c1ccc(Nc2ncc(Cl)c(-c3ccc(Cl)s3)n2)cc1 | binding | competition with immobilised ligand | 1 µM | 99
CC1=C(C#N)[C@@H](c2ccc3[nH]nc(C)c3c2)C(C#N)=C(c2ccc(Cl)cc2)N1 | cell-free assay | competition with immobilised ligand | 1 µM | 100
c1cnn2ncc(-c3ccnc(N4CCC45COC5)n3)c2c1 | binding |  | 1 µM | 99
O=C(c1ccc(Nc2ncc(Cl)c(-c3cc4ccccc4s3)n2)cc1)N1CCC(N2CCCC2)CC1 | binding | competition with immobilised ligand | 1 µM | 86
CCN1CCN(Cc2ccc(C(=O)Nc3ccc(C)c(Oc4ccc5c(c4)CC(=O)N5)c3)cc2C(F)(F)F)CC1 | binding | competition with immobilised ligand | 1 µM | 100
CNCc1ccccc1-c1csc([C@@H](C)Nc2nc(C)nc3cc(OC)c(OC)cc23)c1 | cell-free assay | competition with immobilised ligand | 1 µM | 88
F[C@@H]1CCN(c2nccc(-c3cnn4ncccc34)n2)C1 | binding |  | 1 µM | 100
c1cncc(-c2cccc(Nc3nccc(NC4CCCCC4)n3)c2)c1 | binding | competition with immobilised ligand | 10 µM | 100
COc1cnc(Nc2cccc(S(N)(=O)=O)c2)nc1N1CCN(c2ccccc2)C(=O)C1 | binding | competition with immobilised ligand | 1 µM | 100
CC1=C(C#N)C(c2ccc3c(c2)c(NC(=O)c2ccccc2C)nn3C)C(C#N)=C(C)N1 | cell-free assay | competition with immobilised ligand | 1 µM | 77
Cc1cnn2ncc(-c3ccnc(N(C)C)n3)c2c1 | binding |  | 1 µM | 100
Nc1ncc2c(n1)-c1c([nH]c3ccc(C#CC4CC4)cc13)CCCC2 | binding | competition with immobilised ligand | 1 µM | 97
CNC(=O)Nc1ccc2c(c1)[C@@]1(CC2)OC(=O)N(CC(=O)N(Cc2ccc(F)cc2)[C@@H](C)C(F)(F)F)C1=O | cell-free assay | competition with immobilised ligand | 1 µM | 94
N[C@H]1CCN(c2nccc(-c3cnn4ncccc34)n2)C1 | binding |  | 1 µM | 100
Cc1nc(Cc2cccc(C(F)(F)F)c2)sc1-c1ccc(C(N)=O)nc1 | cell-free assay | competition with immobilised ligand | 1 µM | 100
O=C(NCC1CCOCC1)c1n[nH]cc1NC(=O)c1c(F)cccc1F | binding | competition with immobilised ligand | 1 µM | 100
